Data as given in ChEMBL document CHEMBL4725350, “2-Oxaadamant-1-yl Ureas as Soluble Epoxide Hydrolase Inhibitors: In Vivo Evaluation in a Murine Model of Acute Pancreatitis” (J Med Chem, 2020).
Activity calls are given as the source filed them. No cut-off for these calls is given here.

What was measured:
Homo sapiens [1] = species on record: Homo sapiens; test: Selectivity ratio of inhibition of recombinant human CYP3A4 to IC50 for inhibition of recombinant human soluble epoxide hydrolase using 7-BFC as substrate
Homo sapiens [2] = species on record: Homo sapiens; test: Selectivity ratio of inhibition of recombinant human CYP2C19 to IC50 for inhibition of recombinant human soluble epoxide hydrolase
[3] = Selectivity ratio of inhibition of recombinant human CYP2C19 to IC50 for inhibition of recombinant mouse soluble epoxide hydrolase
[4] = Selectivity ratio of inhibition of recombinant human CYP3A4 to IC50 for inhibition of recombinant mouse soluble epoxide hydrolase using DBF as substrate
[5] = Acute toxicity in CD-1 mouse assessed as effect on body weight at 5 to 80 mg/kg, ip administered daily for 5 days and measured for 5 days; format: organism-based; settings: in vivo, 240 h, dose 5-80 mg/kg, time 10 day
In short: (§1)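 Mice received the compound intraperitoneally once a day for five consecutive days at 5, 10, 20 and 80 mg/kg. Acute toxicity was judged from body weight during treatment, apparent behaviour problems and the presence of petechiae.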

Mus musculus [6] = test: Protection against cerulein-induced acute pancreatitis in C57BL/6J mouse assessed as reduction in edema at 30 mg/kg administered 24 hrs post-cerulein addition and measured after 24 hrs by H and E staining based histological analysis; format: functional, organism-based
In short: (§2)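 H&E-stained pancreas sections are scored for edema and inflammation. Groups are control, cerulein and cerulein plus inhibitor, in both the pre-induction and post-induction cerulein acute pancreatitis models in mice.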

[7] = Apparent volume of distribution in CD-1 mouse at 1 mg/kg, iv measured up to 24 hrs by LC-MS analysis; format: ADME, organism-based; settings: in vivo
In short: (§3)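 Single dose, 1 mg/kg, given to mice intravenously or intraperitoneally. Parameters are taken from the plasma concentration–time profile: T1/2, Tmax, Cmax, C0 (iv only), AUClast, AUCINF_obs, Vz and Cl. Bioavailability is derived from ip versus iv exposure.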

[8] = AUC (infinity) in CD-1 mouse at 1 mg/kg, iv measured up to 24 hrs by LC-MS analysis; format: ADME, organism-based; parameters: route intravenous, dose 1 mg/kg, time <=24; settings: in vivo; in short: as §3
[9] = AUClast in CD-1 mouse at 1 mg/kg, ip measured up to 24 hrs by LC-MS analysis; format: ADME, organism-based; parameters: route intraperitoneal, dose 1 mg/kg, time <=24; settings: in vivo; in short: as §3
Mus musculus [10] = test: Protection against cerulein-induced acute pancreatitis in C57BL/6J mouse assessed as reduction in MCP1 mRNA level at 30 mg/kg administered 24 hrs post-cerulein addition and measured after 24 hrs by Trisure-reagent based RT-PCR analysis; format: functional, organism-based
In short: (§4)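 Post-induction (treatment) protocol in C57BL/6J mice. Acute pancreatitis is induced by several cerulein administrations, followed by ip sEH inhibitor at 3 or 30 mg/kg. Pancreatic mRNA of TNF-α, IL-1β, MCP-1 and ATF3 is quantified against control and cerulein-only groups. Mean ± SEM, n = 5 per group.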

[11] = Cmax in CD-1 mouse at 1 mg/kg, iv measured up to 24 hrs by LC-MS analysis; format: ADME, organism-based; parameters: route intravenous, dose 1 mg/kg, time <=24; settings: in vivo; in short: as §3
Mus musculus [12] = test: Protection against cerulein-induced acute pancreatitis in C57BL/6J mouse assessed as reduction in ATF3 mRNA level at 3 mg/kg administered 24 hrs post-cerulein addition and measured after 24 hrs by Trisure-reagent based RT-PCR analysis; format: functional, organism-based; in short: as §4
Mus musculus [13] = test: Protection against cerulein-induced acute pancreatitis in C57BL/6J mouse assessed as reduction in inflammation at 30 mg/kg administered twice per day for 5 days followed by cerulein addition and measured 24 hrs post-last dose by H and E staining based histological analysis; format: functional, organism-based; settings: time 6.0 day; in short: as §2
[14] = Clearance in CD-1 mouse at 1 mg/kg, iv measured up to 24 hrs by LC-MS analysis; format: ADME, organism-based; settings: in vivo; in short: as §3
[15] = Acute toxicity in CD-1 mouse assessed as petechiae at 5 to 80 mg/kg, ip administered daily for 5 days; format: organism-based; settings: in vivo, 120 h, dose 5-80 mg/kg, time 5 day; in short: as §1
Mus musculus [16] = test: Protection against cerulein-induced acute pancreatitis in C57BL/6J mouse assessed as reduction in IL1-beta mRNA level at 3 mg/kg administered 24 hrs post-cerulein addition and measured after 24 hrs by Trisure-reagent based RT-PCR analysis; format: functional, organism-based; in short: as §4
Mus musculus [17] = test: Protection against cerulein-induced acute pancreatitis in C57BL/6J mouse assessed as reduction in ATF3 mRNA level at 30 mg/kg administered twice per day for 5 days followed by cerulein addition and measured 24 hrs post-last dose by Trisure-reagent based RT-PCR analysis; format: functional, organism-based; settings: time 6.0 day
In short: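 Pre-induction (prevention) protocol in C57BL/6J mice. Inhibitor is given ip at 30 mg/kg before cerulein induction of acute pancreatitis. Pancreatic mRNA of TNF-α, IL-1β, MCP-1 and ATF3 is compared with control and cerulein-only mice. Mean ± SEM, n = 5 per group.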

Mus musculus [18] = test: Protection against cerulein-induced acute pancreatitis in C57BL/6J mouse assessed as reduction in IL-1beta mRNA level at 30 mg/kg administered 24 hrs post-cerulein addition and measured after 24 hrs by Trisure-reagent based RT-PCR analysis; format: functional, organism-based; in short: as §4
[19] = Clearance in CD-1 mouse at 1 mg/kg, ip measured up to 24 hrs by LC-MS analysis; format: ADME, organism-based; settings: in vivo; in short: as §3
[20] = AUClast in CD-1 mouse at 1 mg/kg, iv measured up to 24 hrs by LC-MS analysis; format: ADME, organism-based; parameters: route intravenous, dose 1 mg/kg, time <=24; settings: in vivo; in short: as §3
Mus musculus [21] = test: Protection against cerulein-induced acute pancreatitis in C57BL/6J mouse assessed as reduction in inflammation at 30 mg/kg administered 24 hrs post-cerulein addition and measured after 24 hrs by H and E staining based histological analysis; format: functional, organism-based; in short: as §2
[22] = Apparent volume of distribution in CD-1 mouse at 1 mg/kg, ip measured up to 24 hrs by LC-MS analysis; format: ADME, organism-based; settings: in vivo; in short: as §3

CC(=O)N1CCC(NC(=O)NC23CC4CC(CC(C4)O2)C3)CC1
Selectivity ratio (Homo sapiens [1]): > 100
Selectivity ratio (Homo sapiens [2]): > 100
Selectivity ratio [3]: > 100
Selectivity ratio [4]: > 100

CC(C)S(=O)(=O)N1CCC(NC(=O)NC23CC4CC(CC(C4)O2)C3)CC1
Activity [5]: Non-Toxic
Activity (Mus musculus [6]): Active
Vz [7]: 67.73 L/kg
AUC [8]: 59.63 ng·h/mL
AUClast [9]: 34.67 ng·h/mL
Activity (Mus musculus [10]): Active
Cmax [11]: 108.33 ng/mL
Activity (Mus musculus [12]): inactive
Activity (Mus musculus [13]): Active
CL [14]: 279.5 mL/min/kg
Activity [15]: Non-Toxic
Activity (Mus musculus [16]): inactive
Activity (Mus musculus [17]): Active
Activity (Mus musculus [18]): Active
CL/F [19]: 474 mL/min/kg
AUClast [20]: 59.1 ng·h/mL
Activity (Mus musculus [21]): Active
Vz [22]: 124.02 L/kg
